In ChEMBL document CHEMBL1177846, “Benzylidene/2-chlorobenzylidene hydrazides: synthesis, antimicrobial activity, QSAR studies and antiviral evaluation” (Eur J Med Chem, 2010):
In brackets after ≈: the same amount, converted by molar mass. Activity calls are given as the source filed them. No cut-off for these calls is given here.

How the values were obtained:
[1] = system: Respiratory syncytial virus; assay: Antiviral activity against RSV infected in human HeLa cells assessed as inhibition of virus-induced cytopathic effect after 3 days by MTS assay; format: functional, organism-based; conditions: 72 h
In short: (§1)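 Confluent cell monolayers were infected with 100 CCID50 of virus and allowed 2 h adsorption at 37 °C. Virus was then removed and serial compound dilutions were added. Cultures were incubated at 37 °C for 3 days, until CPE was complete in the untreated virus control. EC50 was the concentration giving 50% inhibition of virus-induced CPE, by visual score or by MTS formazan cell viability.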

Coxsackievirus B4 [2] = assay: Antiviral activity against Coxsackie virus B4 infected in human HeLa cells assessed as inhibition of virus-induced cytopathic effect after 3 days by MTS assay; format: functional, organism-based; conditions: Enterovirus B, 72 h; in short: as §1
HeLa = assay: (§2) Cytotoxicity against human HeLa cells after 3 days by MTS assay; format: cell-based; conditions: hela, 72 h
In short: (§3)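 Uninfected HeLa cells were run in parallel with the antiviral assay and exposed to serial compound dilutions. CC50 is the 50% cytotoxic concentration from colorimetric formazan-based MTS cell viability.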

[3] = as §2; format: cell-based; conditions: HeLa cells; in short: as §3
Coxsackievirus B4 [4] = assay: Antiviral activity against Coxsackie virus B4 infected in african green monkey Vero cells assessed as inhibition of virus-induced cytopathic effect after 3 days by MTS assay; format: functional, organism-based; in short: as §1
Influenza A virus [5] = assay: Antiviral activity against influenza A virus H1N1 infected in MDCK cells assessed as inhibition of virus-induced cytopathic effect after 3 days by MTS assay; format: functional, organism-based; in short: as §1
Bacillus subtilis = assay: Antibacterial activity against Bacillus subtilis after 24 hrs by serial dilution method; format: functional
[6] = system: Vesicular stomatitis virus; assay: Antiviral activity against VSV infected in human HEL cells assessed as inhibition of virus-induced cytopathic effect after 3 days by MTS assay; format: functional, organism-based; in short: as §1
Human alphaherpesvirus 2 = assay: Antiviral activity against Herpes simplex virus 2 G infected in human HEL cells assessed as inhibition of virus-induced cytopathic effect after 3 days by MTS assay; format: functional, organism-based; conditions: strain G; in short: as §1
Vaccinia virus = assay: Antiviral activity against Vaccinia virus infected in human HEL cells assessed as inhibition of virus-induced cytopathic effect after 3 days by MTS assay; format: functional, organism-based; conditions: Orthopoxvirus vaccinia; in short: as §1
Aspergillus niger = assay: Antifungal activity against Aspergillus niger after 7 days by serial dilution method; format: functional
Candida albicans = assay: Antifungal activity against Candida albicans after 48 hrs by serial dilution method; format: functional
In short: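 Serial compound dilutions in Sabouraud dextrose broth (tube dilution), incubated 37 °C for 48 h. MIC was read as the lowest concentration with no growth.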

Influenza A virus [7] = assay: Antiviral activity against influenza A virus H3N2 infected in MDCK cells assessed as inhibition of virus-induced cytopathic effect after 3 days by MTS assay; format: functional, organism-based; in short: as §1
Punta Toro virus = assay: Antiviral activity against Punta toro virus infected in african green monkey Vero cells assessed as inhibition of virus-induced cytopathic effect after 3 days by MTS assay; format: functional, organism-based; in short: as §1
Staphylococcus aureus = assay: Antibacterial activity against Staphylococcus aureus after 24 hrs by serial dilution method; format: functional
Influenza B virus = assay: Antiviral activity against influenza B virus infected in MDCK cells assessed as inhibition of virus-induced cytopathic effect after 3 days by MTS assay; format: functional, organism-based; in short: as §1
Felid alphaherpesvirus 1 = assay: Antiviral activity against Feline herpesvirus 1 infected in […] cells assessed as inhibition of virus-induced cytopathic effect after 3 days by MTS assay; format: functional, organism-based; in short: as §1
Human alphaherpesvirus 1 [8] = assay: Antiviral activity against Herpes simplex virus 1 KOS infected in human HEL cells assessed as inhibition of virus-induced cytopathic effect after 3 days by MTS assay; format: functional, organism-based; in short: as §1
Human respirovirus 3 = assay: Antiviral activity against Parainfluenza 3 virus infected in african green monkey Vero cells assessed as inhibition of virus-induced cytopathic effect after 3 days by MTS assay; format: functional, organism-based; in short: as §1
Escherichia coli = assay: Antibacterial activity against Escherichia coli after 24 hrs by serial dilution method; format: functional
Sindbis virus = assay: Antiviral activity against Simbidis virus infected in african green monkey Vero cells assessed as inhibition of virus-induced cytopathic effect after 3 days by MTS assay; format: functional, organism-based; in short: as §1
[9] = system: Vesicular stomatitis virus; assay: Antiviral activity against VSV infected in human HeLa cells assessed as inhibition of virus-induced cytopathic effect after 3 days by MTS assay; format: functional, organism-based; conditions: 72 h; in short: as §1
Human alphaherpesvirus 1 [10] = assay: Antiviral activity against acyclovir-resistant […] kinase-deficient HSV1 KOS infected in human HEL cells assessed as inhibition of virus-induced cytopathic effect after 3 days by MTS assay; format: functional, organism-based; in short: as §1
[11] = system: Mammalian orthoreovirus 1; assay: Antiviral activity against Reovirus 1 infected in african green monkey Vero cells assessed as inhibition of virus-induced cytopathic effect after 3 days by MTS assay; format: functional, organism-based; in short: as §1
Feline coronavirus = assay: Antiviral activity against Feline caronavirus infected in […] cells assessed as inhibition of virus-induced cytopathic effect after 3 days by MTS assay; format: functional, organism-based; in short: as §1

Work on COc1cc(OC)cc(C(=O)N/N=C/c2ccccc2Cl)c1 yielded an EC50 [1] greater than 20 µg/mL, an EC50 (Coxsackievirus B4 [2]) greater than 20 µg/mL and a CC50 (HeLa) of 64 µg/mL (≈ 201 µM). The MCC at 72 h [3] was 100 µg/mL, the inhibition (Coxsackievirus B4 [4]) was “inactive” and the inhibition (Influenza A virus [5]) was “inactive”. For the same compound, the MBC (Bacillus subtilis) was 0.039 uM/ml, the inhibition [6] was “inactive” and the inhibition (Human alphaherpesvirus 2) was “inactive”. For the same compound, the inhibition (Vaccinia virus) was “inactive”, the “-logMIC” value (Aspergillus niger) was 1.56 and the MFC (Aspergillus niger) was greater than 0.157 uM/ml. For the same compound, the “-logMIC” value (Candida albicans) was 2.01, the MFC (Candida albicans) was 0.019 uM/ml and the inhibition (Influenza A virus [7]) was “inactive”. The inhibition (Punta Toro virus) was “inactive”, the MBC (Staphylococcus aureus) was greater than 0.157 uM/ml and the inhibition (Influenza B virus) was “inactive”. For the same compound, the inhibition (Felid alphaherpesvirus 1) was “inactive”, the inhibition (Human alphaherpesvirus 1 [8]) was “inactive” and the inhibition (Human respirovirus 3) was “inactive”. The MBC (Escherichia coli) was greater than 0.157 uM/ml, the inhibition (Sindbis virus) was “inactive” and the EC50 [9] was 13.2 µg/mL (≈ 41.4 µM). The inhibition (Human alphaherpesvirus 1 [10]) was “inactive”, the inhibition [11] was “inactive” and the inhibition (Feline coronavirus) was “inactive”.
